Only some compounds are listed: those with a hit (about 3.8% of all), similar ones and a draw of the others.
rCAG binder: binds r(CAG) RNA repeats; inhibition, % at 3 µM; r(CAG) RNA repeat, TO-PRO-1 dye displacement fluorescence; actives 1.3% (n = 370,000); AID 651821;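 active means inhibition above the plate cutoff, the mean of all test compounds on that plate plus 3 SD, cut at about 35% in these data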;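 further: 0% = DMSO alone and 100% = 100 µM mitoxantrone as full dye displacement; higher means more dye released from RNA so lower well fluorescence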
MPTP inh: permeability transition pore inhibition; inhibition, % at 10 µM; isolated mouse mitochondria, Ca2+ swelling absorbance, 30 min; actives 1.4% (n = 360,000);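 active means inhibition of 50% or more, scaled per plate between neutral and stimulator controls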;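 further: 0% = DMSO wells given calcium and 100% = 1 mM EGTA wells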
Granule exo inh: lytic granule exocytosis inhibition | TALL-104 LAMP-1 surface exposure, flow cytometry; cells stimulated with thapsigargin and PMA | inhibition, % at 10 µM | actives 0.66% (n = 360,000) | AID 651702;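 active means inhibition above about 55%, limit read from the data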
B2AR ag: agonists of human beta-2 adrenergic receptor inducing internalization; AID 504454; P07550; response, % (concentration not given with the values); actives 0.43% (n = 340,000); Am2.2-beta2AR cells, FAP receptor internalization, flow cytometry;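 active means response above a set limit, near 3 SD of response in nonfluorescent compounds, cut at about 42% in these data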
Target sequence (P07550 whole entry, looked up): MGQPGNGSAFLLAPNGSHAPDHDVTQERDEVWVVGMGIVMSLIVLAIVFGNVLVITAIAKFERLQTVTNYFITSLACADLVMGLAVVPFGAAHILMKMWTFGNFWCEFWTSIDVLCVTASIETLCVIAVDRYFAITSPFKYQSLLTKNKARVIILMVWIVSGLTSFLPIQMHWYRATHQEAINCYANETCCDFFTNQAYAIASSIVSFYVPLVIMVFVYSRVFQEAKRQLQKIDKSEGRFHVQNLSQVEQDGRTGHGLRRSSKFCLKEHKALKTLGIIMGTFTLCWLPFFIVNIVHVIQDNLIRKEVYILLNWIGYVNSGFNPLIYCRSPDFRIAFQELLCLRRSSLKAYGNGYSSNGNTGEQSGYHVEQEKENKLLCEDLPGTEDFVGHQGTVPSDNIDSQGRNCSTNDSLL
T cell modulator: T cell immune modulation candidate | response (vesicle binding), % at 7 µM | 2C CD8+ T cell-vesicle binding, flow cytometry; hits give low values | actives 0.068% (n = 330,000) | AID 2052;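 active means response, share of CD8 T cells binding vesicles, and their 90th percentile fluorescence all below set limits, cut at about 80% in these data, passing the limit was not always enough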;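 further: values below 100% mean blocked vesicle binding to the CD8+ T cells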
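System: murine 2C transgenic CD8+ T lymphocytes; also added: QL9-loaded Drosophila micro-vesicles; times: binding 1.5 h at 37 °C; measured by: flow cytometry, PE anti-B7-1 (FL2) versus Alexa647 anti-CD8 (FL8), PFA-fixed; control set: Peptide-free naked vesicles (low) and QL9 vesicles with 0.7% DMSO vehicle (high)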
V-ATPase pHluor: yeast V-ATPase proton transport regulation by pHLuorin | S. cerevisiae, pHLuorin cytosolic pH fluorescence | response, % at 10 µM | actives 0.37% (n = 350,000) | AID 504577; in the data active means response mostly above about 7.3%, no sharp cut-off; inactive means mostly below about 5.4%; further: actives read high
* = called active by the depositor; i = inactive; ? = inconclusive; . = no result shown.

SMILES | rCAG binder | MPTP inh | Granule exo inh | B2AR ag | T cell modulator | V-ATPase pHluor
CCc1ccc(NCCC(=O)c2ccc(Br)cc2)cc1 | . | 0 | 1 | -2 | 341 | 15*
CCN(c1ccc(C)cc1)S(=O)(=O)c1nnc(NC(=O)c2ccco2)s1 | 44* | 16 | 0 | 26 | 232 | -6
CS(=O)(=O)c1sc(C#N)c2c1C(=O)CC(c1ccccc1)C2 (stereo not drawn) | -2 | 1 | 42 | 106* | 224 | 4
Cc1ccc(C)c(NC(=S)NNc2ccc(F)cc2F)c1 | 5 | -3 | 84* | 4 | 150 | 0
Cc1ccccc1C(=O)OCC(=O)NCc1ccco1 | 9 | -1 | 62* | -3 | 270 | 0
CSc1nc(N)nc(SCC(=O)CC(=O)OC(C)C)c1C#N | 4 | 7 | -2 | 11 | 560 | 2
CCOC(=O)c1c2c(n(C)c1C)C(=O)C(=O)c1ccc(Br)cc1-2 | -1 | 8 | 2 | -2 | 421 | 1
CCOC(=O)N1CCC(NC(=O)CCS(=O)(=O)c2ccc3c(c2)CCN3C(C)=O)CC1 | -3 | 0 | 1 | 2 | 168 | -10
CCOC(=O)NC(NC(=S)Nc1ccc(OCC)cc1)C(Cl)(Cl)Cl (stereo not drawn) | 1 | 8 | -4 | -3 | 504 | 4
Cc1cccn2c(=O)c3cc(C(N)=S)c(=N)n(CCCOC(C)C)c3nc12 | 6 | 9 | 6 | 71* | 280 | 6
Cc1c(Cl)cccc1-n1cnc(=O)c2ccccc21 | -3 | 2 | -2 | 3 | 401 | 13*
C=CCC(Nc1ccccc1)C12C=CC(O1)C(C(=O)OC)=C2C(=O)OC (stereo not drawn) | -3 | -2 | 90* | 17 | 138 | 6
CCN(CC)c1ccc2c(O)cc(=O)oc2c1 | 16 | 0 | -2 | -7 | 199 | -5
CC(=O)Nc1ccc(NC(=O)c2cc(-c3ccc(C)c(C)c3O)n[nH]2)cc1 | -5 | 1 | -10 | 11 | 200 | -3
CN(CCOC(=O)c1cc2ccccc2o1)C1CN(Cc2cn(Cc3ccccc3C(F)(F)F)nn2)S(=O)(=O)C1 (stereo not drawn) | 6 | . | . | . | . | .
COc1ccc(C(C(=O)NC2CCCCC2)N(C(=O)CCl)c2ccc(C)cc2)cc1 (stereo not drawn) | -6 | 2 | 3 | 44* | 0 | -1
COc1ccc(-c2cc(C(=O)NN=Cc3ccccc3F)[nH]n2)cc1 | 3 | . | . | . | . | .
CC(=O)OC[C@]12CC[C@H]3[C@@](C)(CC[C@H]4C(C)(C)CCC[C@]34C)[C@@H]1CC(C1=CC(=O)OC1O)O2 (stereo partly drawn) | 18 | -3 | 86* | . | . | .
c1ccc(-c2cc(-c3nnc4sc(Cc5cccs5)nn34)[nH]n2)cc1 | 15 | . | . | . | . | .
CNC(=O)C1C(=S)NC(N)=C(C#N)C1c1ccccc1 (stereo not drawn) | 1 | -4 | 69* | 0 | 428 | -1
O=[N+]([O-])c1cccc(S(=O)(=O)Nc2ccccn2)c1 | -1 | -1 | ? | . | . | -2
COc1ccc(N2CCN(C(=O)COC(=O)CCS(=O)(=O)c3ccc(C)cc3)CC2)cc1 | -6 | 0 | -2 | 14 | 356 | 15*
Cc1ccc(S(=O)(=O)N2CCCC2C(=O)N2CCc3ccccc3C2)cc1C (stereo not drawn) | 2 | . | . | . | . | .
COc1ccc(N2CCN(CCCNC(=O)CCc3cccc(Cl)c3)CC2)cc1 | 0 | . | . | . | . | .
CC(C)[C@H](NC(=O)[C@H](C)NC(=O)OC(C)(C)C)C(=O)N1CCC2CCN(Cc3ccccc3)CC21 (stereo partly drawn) | -2 | . | . | . | . | .
SMILES | rCAG binder | MPTP inh | Granule exo inh | B2AR ag | T cell modulator | V-ATPase pHluor
C=CCOc1ccc(C2NC(=S)NC(c3ccccc3)=C2C(C)=O)cc1OC (stereo not drawn) | 0 | -1 | 0 | 0 | 27* | 1
Cc1cc(=O)[nH]c(SCC(=O)Nc2cccc(Cl)c2F)n1 | 4 | . | . | . | . | .
O=C(NCc1cccnc1)c1cc(C(=O)C2CC2)c[nH]1 | 1 | -1 | -3 | 0 | 397 | -5
COc1ccc(C(=O)/C=C/c2ccc(O)cc2)c(O)c1CC=C(C)C | 53* | 2 | 0 | 5 | 617 | -4
COC(=O)c1ccc(N)cc1O | 0 | 0 | -1 | 1 | 994 | -2
CN(C)S(=O)(=O)c1ccc(-c2csc(N/N=C/c3ccco3)n2)cc1 | 24 | 14 | 102* | 25 | 65 | 0
